Among the data in ChEMBL document CHEMBL4196174, “Discovery of Indole Derivatives as Novel and Potent Dengue Virus Inhibitors” (J Med Chem, 2018) are CC50 and EC50 values, retold here.

Where only a bound is given, the exact number is not on record here.

Data set [1] in a line: Cytotoxicity against African green monkey Vero cells assessed as cell growth inhibition after 4 days by MTS/PMS method. The format is cell-based. The following applies: chlorocebus sabaeus, Vero cells. An outline of the steps: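 Cytotoxicity run as in the yield assay, but without virus. Vero cells (5×10^4/well) were exposed to 3- or 5-fold serial dilutions in MEM with 2% FBS. Viability was read by the MTS/PMS colorimetric method. CC50 was derived by logarithmic interpolation.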

A further data set has as its system dengue virus type 2. The data set is described as follows: Antiviral activity against Dengue virus 2 Rega infected in African green monkey Vero cells assessed as reduction in viral yield after 4 days by qRT-PCR analysis. The format is functional, organism-based. The conditions noted are these: Dengue virus, Rega, Vero, 96 h. An outline of the steps: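 Virus yield reduction in Vero cells (seeded 5×10^4/well). Next day infected with DENV (MOI 0.01) in assay medium (MEM, 2% FBS, 0.075% bicarbonate, 2 mM L-glutamine). After 1 h, input virus was removed and cells rinsed 3 times. Medium with 3- or 5-fold compound serial dilutions was then added. Incubation was 4 days (DENV-2, DENV-4) or 7 days (DENV-1, DENV-3). Supernatant viral RNA was measured by RT-qPCR, and EC50 obtained by logarithmic interpolation.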

On to `COc1nc(NC(C(=O)c2c[nH]c3ccccc23)c2ccccc2)ns1` (centres undefined), for which the CC50 at 96 h in data set [1] turned out to be 90 µM. For the same molecule, the EC50 in the data set on dengue virus type 2 was 3.3 µM.

On to `CCOc1cc(NC(C(=O)c2c[nH]c3ccccc23)c2ccccc2)cc(OC)c1` (centres undefined), for which the CC50 at 96 h in data set [1] came out at 13 µM. For the same molecule, in the data set on dengue virus type 2, the EC50 came out at 0.018 µM.

`COc1cccc(NC(C(=O)c2c[nH]c3ccccc23)c2cc3ccccn3n2)c1` (centres undefined): in data set [1], the CC50 at 96 h was determined as 26 µM. For the same molecule, in the data set with dengue virus type 2, the EC50 was 0.028 µM.

With `O=C(c1c[nH]c2ccccc12)C(NC1CCCC1)c1ccccc1` (centres undefined), the CC50 at 96 h in data set [1] came out at 86 µM. In addition, the EC50 in the data set on dengue virus type 2 was found to be 15 µM.

In the case of `COc1cc(NC(C(=O)c2c[nH]c3ccc(CO)cc23)c2ccccc2)cc(OC)c1` (centres undefined), the cytotoxic concentration (CC50) at 96 h in data set [1] was found to be 65 µM. In addition, the EC50 with dengue virus type 2 came out at 0.106 µM.

As for `COc1cccc(NC(C(=O)c2c[nH]c3cc(Cl)ccc23)c2ccccc2)c1` (centres undefined), the CC50 at 96 h in data set [1] came out at 13 µM. Further, the half-maximal effective concentration (EC50) in the data set on dengue virus type 2 amounted to 0.013 µM.

In the case of `O=C(c1c[nH]c2ccccc12)C(Nc1cc(F)cc(F)c1)c1ccccc1` (centres undefined), the CC50 at 96 h in data set [1] was 23 µM. Moreover, in the data set on dengue virus type 2, the half-maximal effective concentration (EC50) was 1.7 µM.

Take `COc1cccc(NC(C(=O)c2c[nH]c3cc(OC)ccc23)c2ccccc2)c1` (centres undefined): the half-maximal cytotoxic concentration (CC50) at 96 h in data set [1] was found to be 13 µM. The EC50 with dengue virus type 2 was found to be 0.043 µM.

Regarding `COc1cccc(NC(C(=O)c2c[nH]c3ccccc23)c2ccsc2)c1` (centres undefined), the cytotoxic concentration (CC50) at 96 h in data set [1] was determined as 15 µM. For the same molecule, the EC50 in the data set on dengue virus type 2 turned out to be 0.134 µM.

Consider `COc1cc(NC(C(=O)c2c[nH]c3ccccc23)c2ccccc2)cc(OCCN(C)C)c1` (centres undefined), for which the CC50 at 96 h in data set [1] was found to be 13 µM. Besides, the EC50 with dengue virus type 2 is 1.7 µM.

Take `COc1cccc(NC(C(=O)c2c[nH]c3ccccc23)c2cccc(C)c2)c1` (centres undefined): the CC50 at 96 h in data set [1] is 20 µM. Also, the EC50 with dengue virus type 2 worked out at 0.269 µM.

In the case of `COc1cc(NC(C(=O)c2c[nH]c3ccccc23)c2ccc(F)cc2)cc(OC)c1` (centres undefined), the CC50 at 96 h in data set [1] was 13 µM. The EC50 in the data set with dengue virus type 2 came to 0.004 µM.

On to `COc1cc(NC(C(=O)c2c[nH]c3ccc(CCO)cc23)c2ccccc2)cc(OC)c1` (centres undefined), for which the CC50 at 96 h in data set [1] is 56 µM. Further, the EC50 in the data set with dengue virus type 2 turned out to be 0.181 µM.

With `COc1cccc(NC(C(=O)c2c[nH]c3cccc(Cl)c23)c2ccccc2)c1` (centres undefined), the CC50 at 96 h in data set [1] stood at 18 µM. The EC50 in the data set on dengue virus type 2 amounted to 0.024 µM.

Take `COc1ccnc(NC(C(=O)c2c[nH]c3ccccc23)c2ccccc2)c1` (centres undefined): the CC50 at 96 h in data set [1] is 95 µM. Also, in the data set with dengue virus type 2, the EC50 was found to be 6.3 µM.

For the molecule `COc1cccc(NC(C(=O)c2c[nH]c3ccccc23)c2ccc3nccnc3c2)c1` (centres undefined), the CC50 at 96 h in data set [1] was 19 µM. Besides, the EC50 in the data set on dengue virus type 2 turned out to be 1.2 µM.

Regarding `O=C(c1c[nH]c2ccccc12)C(Nc1ccc2[nH]c(=O)oc2c1)c1ccccc1` (centres undefined), in data set [1], the CC50 at 96 h was found to be 15 µM. For the same molecule, the EC50 in the data set with dengue virus type 2 came to 6.1 µM.

As for `COc1cccc(NC(C(=O)c2c[nH]c3ccccc23)c2ccc(C#N)cc2)c1` (centres undefined), the CC50 at 96 h in data set [1] is 14 µM. Further, the EC50 with dengue virus type 2 was 0.041 µM.

For `COc1cc(NC(C(=O)c2c[nH]c3cccc(CO)c23)c2ccccc2)cc(OC)c1` (centres undefined), the CC50 at 96 h in data set [1] turned out to be 71 µM. In addition, in the data set with dengue virus type 2, the EC50 worked out at 0.288 µM.

Regarding `COc1cccc(NC(C(=O)c2c[nH]c3c(C)cccc23)c2ccccc2)c1` (centres undefined), the CC50 at 96 h in data set [1] is above 135 µM. Also, in the data set with dengue virus type 2, the EC50 worked out at 0.051 µM.

On to `COc1cccc(NC(C(=O)c2c[nH]c3ccccc23)c2ccncc2)c1` (centres undefined), for which the CC50 at 96 h in data set [1] came out at 16 µM. Further, the EC50 in the data set on dengue virus type 2 worked out at 0.138 µM.

As to `COc1cc(NC(C(=O)c2c[nH]c3cccc(CCCO)c23)c2ccccc2)cc(OC)c1` (centres undefined), the CC50 at 96 h in data set [1] turned out to be 55 µM. The EC50 in the data set on dengue virus type 2 is 1.4 µM.

`COc1cc(F)cc(NC(C(=O)c2c[nH]c3ccccc23)c2ccccc2)c1` (centres undefined): the half-maximal cytotoxic concentration (CC50) at 96 h in data set [1] is 22 µM. Further, the EC50 in the data set with dengue virus type 2 came out at 0.02 µM.

As to `N#Cc1cccc(NC(C(=O)c2c[nH]c3ccccc23)c2ccccc2)c1` (centres undefined), in data set [1], the 50% cytotoxic concentration (CC50) at 96 h amounted to 14 µM. Besides, the EC50 with dengue virus type 2 was determined as 2.1 µM.

For `COc1cccc(NC(C(=O)c2c[nH]c3ccccc23)c2ccccc2C)c1` (centres undefined), in data set [1], the CC50 at 96 h was 14 µM. Further, the EC50 with dengue virus type 2 was 0.096 µM.

As for `COc1cccc(NC(C(=O)c2c[nH]c3ccccc23)c2cccnc2)c1` (centres undefined), the CC50 at 96 h in data set [1] worked out at 71 µM. The EC50 in the data set with dengue virus type 2 stood at 0.138 µM.

Regarding `COc1cccc(NC(C(=O)c2c[nH]c3ccc(F)cc23)c2ccccc2)c1` (centres undefined), the cytotoxic concentration (CC50) at 96 h in data set [1] came out at 13 µM. The EC50 in the data set with dengue virus type 2 was found to be 0.034 µM.

`COc1cccc(NC(C(=O)c2c[nH]c3cccc(F)c23)c2ccccc2)c1` (centres undefined): the CC50 at 96 h in data set [1] came out at 21 µM. Further, the EC50 in the data set with dengue virus type 2 was found to be 0.122 µM.

For `COc1ccc(OC)c(NC(C(=O)c2c[nH]c3ccccc23)c2ccccc2)c1` (centres undefined), the CC50 at 96 h in data set [1] came out at 15 µM. Besides, the EC50 in the data set with dengue virus type 2 was found to be 2.5 µM.

For the molecule `O=C(c1c[nH]c2ccccc12)C(Nc1cccc(F)c1)c1ccccc1` (centres undefined), in data set [1], the CC50 at 96 h amounted to 12 µM. Moreover, in the data set on dengue virus type 2, the EC50 was 2.4 µM.

Take `CS(=O)(=O)c1cccc(NC(C(=O)c2c[nH]c3ccccc23)c2ccccc2)c1` (centres undefined): the CC50 at 96 h in data set [1] was 65 µM. Besides, the EC50 with dengue virus type 2 worked out at 6.5 µM.

As for `COc1cccc(NC(C(=O)c2c[nH]c3ccccc23)c2cnccn2)c1` (centres undefined), in data set [1], the 50% cytotoxic concentration (CC50) at 96 h amounted to 65 µM. Further, the EC50 in the data set with dengue virus type 2 stood at 0.837 µM.

For `COc1cccc(NC(C(=O)c2c[nH]c3ccccc23)c2ccc(C)nc2)c1` (centres undefined), in data set [1], the CC50 at 96 h worked out at 73 µM. Further, in the data set with dengue virus type 2, the EC50 is 0.073 µM.

Take `COc1cncc(NC(C(=O)c2c[nH]c3ccccc23)c2ccccc2)n1` (centres undefined): the cytotoxic concentration (CC50) at 96 h in data set [1] was determined as 68 µM. The EC50 in the data set on dengue virus type 2 is 0.484 µM.

As to `COc1cccc(NC(C(=O)c2c[nH]c3ccccc23)c2ccc(C)cc2)c1` (centres undefined), in data set [1], the CC50 at 96 h turned out to be 20 µM. In addition, the EC50 with dengue virus type 2 was 0.022 µM.

Turning to `COc1cccc(NC(C(=O)c2c[nH]c3ccccc23)c2cc(C)on2)c1` (centres undefined), the CC50 at 96 h in data set [1] was 50 µM. In the data set on dengue virus type 2, the EC50 worked out at 0.59 µM.

With `COc1cccc(NC(C(=O)c2c[nH]c3cc(F)ccc23)c2ccccc2)c1` (centres undefined), the CC50 at 96 h in data set [1] came to 15 µM. Besides, the EC50 in the data set on dengue virus type 2 came out at 0.045 µM.

As to `COc1cccc(NC(C(=O)c2c[nH]c3c(F)cccc23)c2ccccc2)c1` (centres undefined), in data set [1], the CC50 at 96 h was 14 µM. The EC50 in the data set on dengue virus type 2 was 0.057 µM.

With `COc1cccc(NC(C(=O)c2c[nH]c3ccccc23)c2ccco2)c1` (centres undefined), the CC50 at 96 h in data set [1] was 16 µM. Moreover, the EC50 in the data set on dengue virus type 2 was 0.297 µM.

As to `O=C(c1c[nH]c2ccccc12)C(Nc1cccc(OC(F)(F)F)c1)c1ccccc1` (centres undefined), the CC50 at 96 h in data set [1] turned out to be 5 µM. Also, the EC50 in the data set on dengue virus type 2 turned out to be 0.926 µM.

In the case of `COc1cccc(NC(C(=O)c2c[nH]c3ccccc23)c2ccccc2)c1OC` (centres undefined), the CC50 at 96 h in data set [1] is above 129 µM. Moreover, in the data set with dengue virus type 2, the EC50 stood at 4.2 µM.

As for `COc1cccc(NC(C(=O)c2c[nH]c3ccccc23)c2ccc(F)cc2)c1` (centres undefined), the CC50 at 96 h in data set [1] is 14 µM. The EC50 in the data set with dengue virus type 2 worked out at 0.025 µM.

In the case of `COc1cccc(NC(C(=O)c2c[nH]c3ccccc23)c2ccc(S(C)(=O)=O)cc2)c1` (centres undefined), in data set [1], the CC50 at 96 h was above 115 µM. For the same molecule, in the data set on dengue virus type 2, the EC50 came out at 1.6 µM.

Regarding `COc1cccc(NC(C(=O)c2c[nH]c3ccccc23)c2cncnc2)c1` (centres undefined), the CC50 at 96 h in data set [1] is 100 µM. In addition, the EC50 with dengue virus type 2 turned out to be 0.391 µM.

Turning to `COc1cc(NC(C(=O)c2c[nH]c3c(CCS(C)(=O)=O)cccc23)c2ccccc2)cc(OC)c1` (centres undefined), the CC50 at 96 h in data set [1] is above 102 µM. For the same molecule, the EC50 with dengue virus type 2 was found to be 0.406 µM.

Regarding `COc1cccc(NC(C(=O)c2c[nH]c3ccccc23)c2ccccc2)n1` (centres undefined), in data set [1], the cytotoxic concentration (CC50) at 96 h stood at 16 µM. Further, in the data set on dengue virus type 2, the EC50 came out at 0.288 µM.

As for `O=C(c1c[nH]c2ccccc12)C(Nc1cccnc1)c1ccccc1` (centres undefined), the CC50 at 96 h in data set [1] was 54 µM. In the data set with dengue virus type 2, the EC50 was 5 µM.
